# High-throughput results: PubChem, several laboratories
# SENP1 inh: inhibitors of human SENP1 SUMO protease catalytic domain. 360,000 tested, 0.21% active. inhibition, % at 10 µM. recombinant SENP1 catalytic domain, CyPet-SUMO1-YPet FRET cleavage. Q9P0U3;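 active means inhibition at least 30% at 10 µM, raw YFP signal under a set limit, fluorescence ratio 0.5 to 1.5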;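 further: 0% = enzyme with DMSO and 100% = no enzyme wells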
# Target sequence (Q9P0U3 419-644 limits assumed): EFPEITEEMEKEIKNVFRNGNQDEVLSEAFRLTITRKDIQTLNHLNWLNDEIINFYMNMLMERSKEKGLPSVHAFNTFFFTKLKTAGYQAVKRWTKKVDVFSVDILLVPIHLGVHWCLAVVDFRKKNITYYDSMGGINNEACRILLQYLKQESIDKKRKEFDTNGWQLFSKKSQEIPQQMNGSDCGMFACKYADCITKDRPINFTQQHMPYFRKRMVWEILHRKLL
#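 Material: hSENP1 catalytic domain, recombinant; medium: Tris pH 8 with BME, BSA, NP40 and catalase; compound: single concentration of 10 µM compound, 0.5% DMSO final; technique: FRET read of cyan and yellow fluorescence; timing: 50 min enzyme reaction, room temperature, light-protected; reagent: SFCypet-SUMO1-SFYpet substrate at 25 nM; control set: no-enzyme low, enzyme-DMSO high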
# SENP7 block: inhibitors of human SENP7 protease; Q9BQF6; recombinant SENP7, Z-RLRGG-aminoluciferin luminescence, 40 min; inhibition, % at 5 µM; 330,000 tested, 1.5% active; AID 434973;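 active means inhibition above about 50% at the single test dose, limit read from the data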;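 further: plate controls were DMSO with enzyme for no effect and no enzyme buffer wells for full effect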
# Target sequence (Q9BQF6 706-1050 limits assumed): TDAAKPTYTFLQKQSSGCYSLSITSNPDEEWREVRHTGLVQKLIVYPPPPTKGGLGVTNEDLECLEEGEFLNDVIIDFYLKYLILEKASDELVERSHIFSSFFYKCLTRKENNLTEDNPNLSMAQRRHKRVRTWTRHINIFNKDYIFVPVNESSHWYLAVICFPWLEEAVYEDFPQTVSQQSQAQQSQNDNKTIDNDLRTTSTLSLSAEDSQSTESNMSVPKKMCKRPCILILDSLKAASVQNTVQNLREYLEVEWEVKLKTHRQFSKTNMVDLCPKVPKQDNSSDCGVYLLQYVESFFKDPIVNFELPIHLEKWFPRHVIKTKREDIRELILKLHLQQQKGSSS
# SENP8 block-1: SENP8 (human) protease inhibition; recombinant SENP8, Nedd8 substrate fluorescence; 360,000 tested, 0.64% active; inhibition, % at 20 µM; Q96LD8; AID 602440; in the data active means inhibition mostly above about 40%, no sharp cut-off; inactive means mostly below about 27%
# SENP6 block: blocks the human protease SENP6; Q9GZR1; Recombinant SENP6 catalytic domain, aminoluciferin luminescence; inhibition, % at 10 µM; 330,000 tested, 1.8% active;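 active means inhibition above about 50% at the single tested dose, limit read from the data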;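 further: plate controls were DMSO wells with enzyme for no effect and DMSO wells lacking enzyme for full effect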
# HSP90 refold inh: inhibitors of HSP90 luciferase refolding in rabbit reticulocyte lysate; luciferase refolding luminescence, 3 h; inhibition, % at 5.6 µM; 290,000 tested, 0.91% active; AID 1789;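 active means inhibition above the screen-wide mean plus 3 SD, computed separately per campaign, cut at about 16% in these data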;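 further: 0% = DMSO wells and 100% = 60 µM geldanamycin wells; inhibitors lower the luminescence because luciferase stays unfolded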
# SENP8 block-2: blocks the human protease SENP8; 330,000 tested, 1.2% active; AID 2540; Q96LD8; purified SENP8, Z-RLRGG-aminoluciferin cleavage, luminescence; inhibition, % at 10 µM; in the data active means inhibition above about 50%
# SENP8 conf: SENP8 (human) inhibition, single concentration confirmation; shares compounds with SENP8 block-1; purified SENP8, Nedd8-AMC/pro-Nedd8 cleavage fluorescence, 30 min; inhibition, % at 25 µM; 1,400 tested, 15% active; AID 624319; in the data active means inhibition mostly above about 39%, no sharp cut-off; inactive means mostly below about 34%
# The depositor's hits bear a star; nt = not tested or not shown. Most compounds without a hit are left out; they make up all but 2.9% or so of the library.
SMILES,SENP1 inh,SENP7 block,SENP8 block-1,SENP6 block,HSP90 refold inh,SENP8 block-2,SENP8 conf
O=c1ccc(NS(=O)(=O)c2ccccc2Cl)cn1Cc1ccc(Cl)c(Cl)c1,-13,10,39*,21,-2,10,-7
O=C1/C(=C/c2cccnc2)Sc2ccccc21,5,-6,-5,16,3,-6,nt
O=C(Nc1csc([N+](=O)[O-])c1)Nc1ccccc1Cl,3,34,18,13,-9,5,nt
COC(=O)c1ccc(COC(=O)CNC(=O)CNC(=O)c2ccc(OC)cc2)cc1,1,1,21,1,nt,-7,nt
O=C1CC(CC(=O)N/N=C/c2ccccc2[N+](=O)[O-])=NN1,0,11,40*,11,7,0,13
O=C1C2=C(c3ccccc31)[N+](=O)C1CCCCC1N2[O-] (stereo not drawn),-1,31,84*,50,-2,28,61*
CC1(OC(=O)C2CCCC2)C(=O)C=C2C=C3CCCN3C=C2C1=O (stereo not drawn),nt,6,nt,0,nt,3,nt
CCCCn1c2ccc(F)cc2c2nnc(NN)nc21,0,3,71*,11,-1,0,15
Cn1cnc2nc[nH]c2c1=O,4,nt,58*,nt,nt,nt,12
Cc1cc(N2CCOCC2)nc2ccc(Cl)cc12,1,10,-305,7,0,-3,nt
COc1ccc(OCC(=O)OCC(=O)NC2CCCCC2C)cc1 (stereo not drawn),2,2,46*,6,nt,5,10
COc1cccc(/C=N/n2c(C3CCCCC3)n[nH]c2=S)c1,2,1,18,0,-3,5,nt
CC1CCCC(NC(=O)CN(C)CC(=O)Nc2cccc(F)c2)C1C (stereo not drawn),4,3,13,6,nt,-1,nt
NC(=S)N=Nc1c(O)[nH]c2ccc(F)cc12,2,-5,34,-12,2,-1,nt
CCOC(=O)C1=CCN(S(=O)(=O)c2ccccc2C)C1c1cccc(Cl)c1 (stereo not drawn),-1,nt,11,nt,nt,nt,nt
Cc1cccc(N2C(=O)c3ccc(C(=O)Nc4ccccn4)cc3C2=O)c1,3,-18,11,6,-5,-10,nt
COC(=O)CSc1nnc(CNc2ccc(OC)cc2)n1C,-3,-4,69*,-9,1,-1,0
O=C(NC1CCCC1)C(c1cccs1)N(Cc1ccco1)C(=O)c1csnn1 (stereo not drawn),1,6,40*,-10,1,5,4
CCCCCCn1c(COc2ccccc2F)nnc1SCC(=O)NC1CCS(=O)(=O)C1 (stereo not drawn),0,nt,10,nt,nt,nt,nt
COc1ccc(C(=O)CNc2ccc(C)cc2C)cc1,-2,13,54*,-7,0,-7,14
COc1cccc(N=Nc2c(=O)[nH]n3c(=O)cc(C)[nH]c23)c1,3,-6,48*,13,1,-4,32
COC(=O)c1cccc(NC(=O)CN2CCc3ccccc3C2)c1,-1,4,17,7,-7,10,nt
COc1ccc(C(=O)/C=C(\C)Nc2ccc3c(c2)OCO3)cc1,-5,1,41*,12,0,-3,3
O=C(C1CCCN(S(=O)(=O)c2ccc(Br)cc2)C1)N1CCN(Cc2ccccc2)CC1 (stereo not drawn),-2,-9,0,-13,-2,-10,nt
C[C@@H](c1ccccc1)N1C[C@@H](COCc2ccccc2)Oc2cc(N3CC[C@@H](N(C)C)C3)ccc2S1(=O)=O,1,nt,11,nt,nt,nt,nt
SMILES,SENP1 inh,SENP7 block,SENP8 block-1,SENP6 block,HSP90 refold inh,SENP8 block-2,SENP8 conf
CSc1ncccc1C(=O)Nc1cccc(S(=O)(=O)N(C)c2ccccc2)c1,1,0,3,15,nt,-7,nt
CCOC(=O)N1CCC(Nc2c(N3CCN(c4cc(Cl)ccc4C)CC3)c(=O)c2=O)CC1,-1,7,11,-4,-2,-9,nt
COc1ccc(N=C2S/C(=C\c3ccc(C)s3)C(=O)N2CC(C)C)cc1,3,-1,44*,3,0,-6,16
NCCNc1ccc(C(=O)N2c3ccccc3Sc3ccccc32)cc1[N+](=O)[O-],4,0,52*,-21,7,-18,21
CCCNC(=O)N(C)C[C@H]1Oc2ncc(C#CCc3ccccc3)cc2C(=O)N([C@H](C)CO)C[C@H]1C,-4,nt,-92,nt,nt,nt,nt
CC(C)c1ccc(NC(=O)C[n+]2ccn(C3=C([O-])c4ccccc4C3=O)c2)cc1,-1,16,24,36,4,7,nt
Cc1ccc(SCC(=O)NCCN2C(=O)CSC2=O)cc1C,2,2,12,-10,4,4,nt
COc1ccc(C(=O)NCc2ccc(-c3nc4ccccc4s3)cc2)cc1,-7,-1,-20,-11,0,-2,nt
COc1ccc(N2C(=O)[C@@H]3[C@H](C2=O)[C@H]2c4ccccc4C=CN2[C@@H]3C(C)=O)cc1,-19,nt,63*,nt,3,nt,93*
CN1C(=O)C(c2cn(C)c3ccccc23)(c2cn(C)c3ccccc23)c2cc(Br)ccc21,0,nt,16,nt,nt,nt,nt
O=C1Cc2ccccc2C(=O)N1Cc1cccc(Cl)c1,-3,nt,103*,nt,16*,nt,46*
O=C(O)c1cc([N+](=O)[O-])ccc1N1CCCCC1,3,-5,42*,-13,0,-8,16
O=C(O/N=C\c1ccc(N2CCCCC2)c([N+](=O)[O-])c1)c1cccc(Cl)c1,1,7,59*,1,-2,-1,15
CCNNC(=O)C(O)(Cc1ccccc1)Cc1ccccc1,2,1,8,-3,1,3,nt
Cc1ccc(S(=O)(=O)NC(=O)C2(C)CCN2C(=O)COc2ccc(Cl)cc2)nc1 (stereo not drawn),1,nt,16,nt,nt,nt,nt
CCc1ccccc1N1C(=O)C2CC(C)=C(C)CC2C1=O (stereo not drawn),3,0,41*,-19,-1,0,3
O=C1SCCN1N=Cc1ccc([N+](=O)[O-])o1,1,nt,55*,nt,nt,nt,18
CC(C)c1cc(C(=O)NCc2ccc(F)cc2)c(N)s1,-12,nt,-7,nt,nt,nt,nt
COc1ccc(C(=O)N2C=Cc3ccccc3C2C#N)cc1 (stereo not drawn),-8,nt,50*,nt,nt,nt,74*
O=c1ccc(Br)c[nH]1,2,14,42*,11,-2,10,22
COc1ccc(S(=O)(=O)N(C)C)cc1NC(=O)Cc1ccc(S(=O)(=O)N2CCOCC2)s1,-4,-10,-5,-9,nt,-5,nt
N#Cc1c(/N=C/c2ccco2)sc2c1CCC2,-39,-5,-18,-6,4,19,nt
CCOC(=O)c1c(N)c2cc([N+](=O)[O-])ccc2n1C,4,-9,47*,-13,0,1,7
